Test results published in ChEMBL document CHEMBL1137753, “Insecticidal heterolignans--tubuline polymerization inhibitors with activity against chewing pests” (Bioorg Med Chem, 2009).
Active and inactive are the calls of the source. Unless noted, the rule behind the calls is not given here.

Columns and labels:
Phaedon cochleariae [1] = test: Insecticidal activity against Phaedon cochleariae larvae in disk of Chinese cabbage leaf at 20 g/ha treated as spray; type: functional, organism-based
Procedure, shortened: (§1)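 This was sprayed on Chinese cabbage leaf disks. Once dry, disks were infested with mustard beetle larvae and mortality was scored after a set time. "+" denotes ≥80% larvae killed; n.a. denotes none killed.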

Spodoptera frugiperda [2] = test: Insecticidal activity against Spodoptera frugiperda larvae in disk of maize leaf at 20 g/ha treated as spray; type: functional, organism-based
Procedure, shortened: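 Maize leaf disks (Zea mays) were sprayed, allowed to dry, then populated with S. frugiperda larvae. Mortality was scored after the desired time; '+' means at least 80% of larvae killed, 'n.a.' means none killed.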

Phaedon cochleariae [3] = test: Insecticidal activity against Phaedon cochleariae larvae in disk of Chinese cabbage leaf at 500 g/ha treated as spray; type: functional, organism-based; procedure, shortened: as §1
CHO [4] = test: Cytotoxicity against CHO cells assessed as chromatin condensation after 24 hrs by fluorescence microscopy; type: cell-based, Cricetulus griseus; settings: chinese hamster
CHO [5] = test: Cytotoxicity against CHO cells assessed as chromatin condensation after 48 hrs by fluorescence microscopy; type: cell-based, Cricetulus griseus; settings: chinese hamster
Procedure, shortened: (§2)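 Sf9 or CHO cells were seeded in chamber slides the day before treatment and exposed to compound for 48 h. They were then PBS-washed, fixed in ice-cold methanol for 10 min on ice, and rinsed with acetone. After rehydration in PBS, cells were stained with 2 µM DAPI for 30 min. Nuclei were examined by fluorescence microscopy (×40) for chromatin condensation or fragmentation.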

Sf9 [6] = test: Cytotoxicity against Spodoptera frugiperda Sf9 cells assessed as chromatin condensation at 0.14 ppm after 48 hrs by fluorescence microscopy; type: functional, cell-based
Procedure, shortened: (§3)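 Sf9 cells seeded in 8-well slide chambers the day before, then exposed to compound for 48 h. After two PBS washes, cells were fixed in ice-cold methanol for 10 min on ice, given two short acetone washes, rehydrated in PBS and stained with Dapi (2 µM) for 30 min. Chromatin condensation/fragmentation scored by fluorescence microscopy with a x40 objective.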

Spodoptera frugiperda [7] = test: Insecticidal activity against Spodoptera frugiperda larvae in disk of maize leaf at 4 g/ha treated as spray; type: functional, organism-based
Procedure, shortened: (§4)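 The same acetone/DMF/emulsifier formulation, diluted in emulsifier-containing water, was sprayed onto maize leaf disks. Dried disks were infested with fall armyworm larvae and mortality was assessed after a set time. "+" denotes ≥80% larvae killed; n.a. denotes no larvae killed.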

Spodoptera frugiperda [8] = test: Insecticidal activity against Spodoptera frugiperda larvae in disk of maize leaf at 500 g/ha treated as spray; type: functional, organism-based; procedure, shortened: as §4
Sf9 [9] = test: Cytotoxicity against Spodoptera frugiperda Sf9 cells assessed as chromatin condensation at 3 ppm after 48 hrs by fluorescence microscopy; type: functional, cell-based; procedure, shortened: as §2
Phaedon cochleariae [10] = test: Insecticidal activity against Phaedon cochleariae larvae in disk of Chinese cabbage leaf treated as spray; type: functional, organism-based
Sf9 [11] = test: Cytotoxicity against Spodoptera frugiperda Sf9 cells assessed as chromatin condensation at 1 ppm after 48 hrs by fluorescence microscopy; type: functional, cell-based; procedure, shortened: as §2
Spodoptera frugiperda [12] = test: Insecticidal activity against Spodoptera frugiperda larvae in disk of maize leaf treated as spray; type: functional, organism-based
Sf9 [13] = test: Cytotoxicity against Spodoptera frugiperda Sf9 cells assessed as chromatin condensation at 10 ppm after 48 hrs by fluorescence microscopy; type: functional, cell-based; procedure, shortened: as §2
Bos taurus = species on record: Bos taurus; test: Inhibition of bovine tubulin polymerization
Procedure, shortened: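 Tubulin (>99% pure, 300 µg/sample) was suspended at 4 °C in G-PEM buffer (80 mM PIPES, 2 mM MgCl2, 0.5 mM EGTA, 1.0 mM GTP, pH 6.9) plus 5% glycerol, with or without compound. Colchicine and taxol served as standards. Polymerization at 37 °C was followed as absorbance at 340 nm every 1 min for up to 60 min.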

Sf9 [14] = test: Cytotoxicity against Spodoptera frugiperda Sf9 cells assessed as chromatin condensation at >10 ppm after 48 hrs by fluorescence microscopy; type: functional, cell-based; procedure, shortened: as §3
Phaedon cochleariae [15] = test: Insecticidal activity against Phaedon cochleariae larvae in disk of Chinese cabbage leaf at 4 g/ha treated as spray; type: functional, organism-based; procedure, shortened: as §1

SMILES: COc1cc(OC)cc(C2C3=C(COC3=O)Nc3cc4c(cc32)OCO4)c1 (configuration not stated)
- Activity (Phaedon cochleariae [1]): Active
- Activity (Spodoptera frugiperda [2]): Active

SMILES: CCOc1ccc2c(c1)NC1=C(C(=O)OC1)C2c1cc(OC)cc(OC)c1 (configuration not stated)
- Activity (Phaedon cochleariae [3]): Active
- Activity (CHO [4]): Toxic
- Activity (CHO [5]): Toxic
- Activity (Sf9 [6]): Active
- Activity (Spodoptera frugiperda [7]): Active

SMILES: COc1cc(OC)cc(C2C3=C(COC3=O)Nc3cc(OC(C)C)ccc32)c1 (configuration not stated)
- Activity (Spodoptera frugiperda [8]): Active
- Activity (CHO [4]): Toxic
- Activity (Sf9 [9]): Active
- Activity (CHO [5]): Toxic
- Activity (Phaedon cochleariae [10]): inactive

SMILES: CCN1C2=C(C(=O)OC2)C(c2cc(OC)cc(OC)c2)c2cc3c(cc21)OCO3 (configuration not stated)
- Activity (Phaedon cochleariae [3]): Active
- Activity (Sf9 [11]): Active
- Activity (Spodoptera frugiperda [8]): Active
- Activity (CHO [4]): Toxic
- Activity (CHO [5]): Toxic

SMILES: O=C1OCC2=C1C(c1ccccc1Cl)c1cc3c(cc1N2)OCO3 (configuration not stated)
- Activity (Spodoptera frugiperda [12]): inactive
- Activity (CHO [4]): Toxic
- Activity (Sf9 [13]): Active
- Activity (CHO [5]): Toxic
- Activity (Phaedon cochleariae [10]): inactive

SMILES: CC(=O)O[C@H]1C(=O)[C@@]2(C)[C@H]([C@H](OC(=O)c3ccccc3)[C@]3(O)C[C@H](OC(=O)[C@H](O)[C@@H](NC(=O)c4ccccc4)c4ccccc4)C(C)=C1C3(C)C)[C@]1(OC(C)=O)CO[C@@H]1C[C@@H]2O
- inhibition (Bos taurus): inactive

SMILES: COc1cc(OC)cc(C2C3=C(COC3=O)Nc3cc(OC)c(OC)cc32)c1 (configuration not stated)
- Activity (Phaedon cochleariae [3]): Active
- Activity (Sf9 [11]): Active
- Activity (Spodoptera frugiperda [8]): Active
- Activity (CHO [4]): Toxic
- Activity (CHO [5]): Toxic

SMILES: COc1cc2c(c(OC)c1OC)-c1ccc(OC)c(=O)cc1[C@@H](NC(C)=O)CC2 [COLCHICINE]
- inhibition (Bos taurus): Active
- Activity (CHO [4]): Toxic
- Activity (CHO [5]): Toxic
- Activity (Sf9 [6]): Active

SMILES: COc1cc(OC)cc([C@@H]2C3=C(COC3=O)Nc3cc(OC)ccc32)c1
- Activity (CHO [4]): Toxic
- Activity (CHO [5]): Toxic
- Activity (Sf9 [14]): Active

SMILES: COc1cc(OC)cc(C2C3=C(COC3=O)Nc3c2ccc(OC)c3OC)c1 (configuration not stated)
- inhibition (Bos taurus): Active
- Activity (Phaedon cochleariae [1]): Active
- Activity (CHO [4]): Toxic
- Activity (CHO [5]): Toxic
- Activity (Sf9 [6]): Active
- Activity (Spodoptera frugiperda [7]): Active

SMILES: COc1cc(OC)cc(C2C3=C(COC3=O)Nc3c(OC)cc(OC)cc32)c1 (configuration not stated)
- Activity (Spodoptera frugiperda [8]): Active
- Activity (Phaedon cochleariae [15]): Active

SMILES: COc1ccc(C2C3=C(COC3=O)Nc3cc4c(cc32)OCO4)cc1OC (configuration not stated)
- Activity (Spodoptera frugiperda [12]): inactive
- Activity (CHO [4]): Toxic
- Activity (Sf9 [9]): Active
- Activity (CHO [5]): Toxic
- Activity (Phaedon cochleariae [10]): inactive

SMILES: COc1ccc2c(c1)NC1=C(C(=O)OC1)C2c1cc(OC)c(OC)c(OC)c1 (configuration not stated)
- Activity (Phaedon cochleariae [3]): Active
- Activity (Spodoptera frugiperda [2]): Active

SMILES: O=C1CCC2=C1C(c1cccc(Cl)c1)c1cc3c(cc1N2)OCO3 (configuration not stated)
- Activity (Spodoptera frugiperda [12]): inactive
- Activity (CHO [4]): Toxic
- Activity (Sf9 [9]): Active
- Activity (CHO [5]): Toxic
- Activity (Phaedon cochleariae [10]): inactive

SMILES: COc1cc(OC)cc(C2C3=C(COC3=O)Nc3cc(OC)ccc32)c1 (configuration not stated)
- Activity (Phaedon cochleariae [1]): Active
- Activity (Spodoptera frugiperda [7]): Active
